From ChEMBL document CHEMBL4513216, “Probing the Open Global Health Chemical Diversity Library for Multistage-Active Starting Points for Next-Generation Antimalarials” (ACS Infect Dis, 2020)

Assay: Toxicity liver stage against HepG2, at 10uM
Assay type: cell-based
Design: test concentration 10 uM, cell line HepG2-A16-CD81EGFP
Conditions: human, HepG2-A16-CD81EGFP cells; read-out: INHIBITION
In short: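 Uninfected HepG2-A16-CD81EGFP cells, 3 × 10^3 per well, 1536-well, plated on prespotted compound at 10 μM final, parasite-free screening media added to match infected plates; puromycin 10 μM positive, DMSO 0.5% negative; run in parallel with 48 h PbLuc assay at 37 °C, 5% CO2; viability by CellTiter-Glo luminescence, normalized to controls.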

| Compound | cytotoxicity at 10 µM |
| --- | --- |
| Cc1ccc(CN2CC[C@H]3CO[C@H](CN(C)C)[C@H]3C2)o1 | -114% |
| Cc1cc(NC(=O)CCc2ccsc2)n(C)n1 | 17.8% |
| Cc1cc(CN2CCCCC2Cn2cncn2)no1 (stereo not given) | -8.89% |
| Cn1ccc2c(ccn2CC(=O)Nc2ccc(Br)cc2)c1=O | 10.4% |
| CCC(C)(CC)NC(=O)COc1nn(C)c2nc(C)cc(C)c12 | -6.17% |
| COc1cc(S(=O)(=O)N2CCc3cc(Br)ccc32)cc(C(=O)O)c1OC | -15.9% |
| Cc1cc(C)c(OCC(=O)NS(=O)(=O)c2c(C)noc2C)c(C)c1 | -6.64% |
| c1ccc(OCc2nnn3c2CN(c2ncccn2)CCC3)nc1 | 1.89% |
| CCCc1nn(C2CCN(C3CC3)C2=O)c(=O)o1 (stereo not given) | -13.7% |
| O=C(Cc1csc(-c2ccco2)n1)N1CCN(CCO)CC1 | -0.337% |
| Cc1ccsc1C(=O)NCc1ccnc(N2CCN(C)CC2)c1 | -8.6% |
| CCOc1ncnc2c1CCN(S(=O)(=O)C1CC1)CC2 | 3.42% |
| CC(C)N(Cc1ccccc1)C(=O)NCCNC(=O)c1cccnc1 | -1.66% |
| O=C(Nc1ccccc1)c1ccc2c(c1)C1(CCCCC1)CN2 | -31.5% |
| CN1C(=O)CC(C(=O)O)C12CCN(Cc1cc(Cl)ccc1F)CC2 (stereo not given) | 5.64% |
| O=C(NC[C@]12COC[C@H]1CN(CC1CCOCC1)C2)c1ccco1 | -72.1% |
| CCSCCC(C)N(C)C(=O)c1cc(C)on1 (stereo not given) | -7.32% |
| CN(C)C(C(=O)NCC1(O)CCCCC1)c1cccc(F)c1 (stereo not given) | -2.07% |
| COc1ccc(OC)c(CN(C(=O)c2ccc(C)[nH]c2=O)C2CC2)c1 | -1.59% |
| O=C(c1cc2cc(F)ccc2[nH]1)N1CCCCC1Cn1cccn1 (stereo not given) | -8.91% |
| CCOCC1CN(Cc2ccoc2)Cc2ncn(CC3CC3)c21 (stereo not given) | -14.5% |
| CCc1ncc(C(=O)N2CCC(O)(CN3CCOCC3)C(C)(C)C2)cn1 (stereo not given) | -4.6% |

| Compound | cytotoxicity at 10 µM |
| --- | --- |
| CO[C@H]1CN(C)S(=O)(=O)[C@@]12CCN(Cc1ccccc1)C2 | 1.79% |
| c1cnc(N2CC[C@@H]3O[C@@H](COCc4cccnc4)CC[C@@H]32)nc1 | 11.2% |
| COc1cccc(OCC2CCCN(c3cc(C(N)=O)ccn3)C2)c1 (stereo not given) | 2.13% |
| Cc1nc(N2CCC(CN3CCCC3)CC2)c2cnn(C)c2n1 | 8.39% |
| COCc1cnc2n1CCN(C(=O)C1=CCCCC1)C2C (stereo not given) | -2.93% |
| Cc1cc(C(=O)NC(CC(C)C)C(=O)Nc2cc[nH]n2)c(C)o1 (stereo not given) | -11.7% |
| CN(C(=O)Cn1nc(-c2ccc(F)cc2)oc1=O)c1ccccc1 | -0.267% |
| Cc1cc(C)c2cc(C(=O)N3CCN(Cc4ccco4)CC3)[nH]c2c1 | -51.4% |
| O=C(CCCOCc1ccccc1)N1CCCC(n2cncn2)C1 (stereo not given) | -17.5% |
| O=C(c1ccnc(C2CCNCC2)c1)N1CCCOCC1 | -3.64% |
| Cc1cc2c(cc1C(=O)N1CC[C@H](CO)[C@@H](O)C1)OCCO2 | -10.8% |
| COC(=O)C(CNC(=O)Nc1nncs1)Cc1ccc(O)cc1 (stereo not given) | 16.9% |
| Cc1ccc(-n2cc(C(=O)NCC(C)Cn3cccn3)nn2)cc1 (stereo not given) | -46.2% |
| Cc1nc(-c2ccccc2)n(CC(=O)NC(C)(C)C)n1 | -16% |
| CC(C)c1nccn1C1CCCN(C(=O)c2ccc3c(c2)COC3)C1 (stereo not given) | 3.19% |
| CCc1nccn1CCCNc1nccc(-c2c(C)nn(C)c2C)n1 | 2.96% |
| COCCN1CCC2(CCCN(C(=O)c3cncn3C)C2)CC1 | -1.4% |
| O=C(C(CNCc1cccs1)c1ccccc1)N1CCOCC1 (stereo not given) | 0.142% |
| CCN(CC)Cc1cc(=O)n2c(n1)CN(C(=O)c1ccnnc1)CCC2 | 6.66% |
| Cn1c(CN2CCCCC2)nnc1C1CCCN(c2ccncc2F)C1 (stereo not given) | -0.37% |
| Cc1cccc(CN2CCC3(CCCN(C(=O)c4ccoc4)C3)C2=O)n1 (stereo not given) | 3.19% |
| Cc1cccc(CN2CCCC[C@H]3CN(c4ncccn4)C[C@H]32)c1 | 1.18% |

| Compound | cytotoxicity at 10 µM |
| --- | --- |
| NC(=O)C1CCN(C(=O)NCc2csc(Br)c2)CC1 | -18% |
| Cc1nc(CN2CCCCC2CCc2ccc(O)cc2)co1 (stereo not given) | 2.72% |
| c1ccc(CNc2ncc(CN3CCCN4CCC[C@H]4C3)cn2)cc1 | -9.53% |
| c1ccc(CCCN2CC(n3cccn3)C2)cc1 | -3.83% |
| OCCOCc1n[nH]c2c1CN(Cc1cccs1)C2 | 6.65% |
| CNc1ncccc1CN1CCC1c1cc(N)nc(C)n1 (stereo not given) | 15.9% |
| Cc1nc(C)n(CC2CCCCN2CCCC#N)n1 (stereo not given) | 6.73% |
| Cc1nc(-c2ccc(Cl)cc2)n(CC(=O)NC(C)C)c(=O)c1CCO | -8.88% |
| Cc1ccccc1C(C(=O)N1CCN(C(=O)c2ccc[nH]2)CC1)N(C)C (stereo not given) | -7.98% |
| Cc1ocnc1C(=O)N(C)[C@@H]1CC[C@@H](n2ccnc2C)[C@@H]1O | 0.642% |
| Cc1noc([C@@]23CCO[C@@H]2CCN(C(=O)c2c(C)noc2C)C3)n1 | 8.4% |
| CCN(CC)C(=O)C1CCC(=O)N(CCc2cccc(F)c2)C1 (stereo not given) | -4.92% |
| O=S(=O)(NCC1COc2ccccc2C1)N1CCCC1 (stereo not given) | -7.74% |
| CN1C(=O)C2(CCN(C(=O)c3ccccc3)CC2)c2cc(F)ccc21 | -106% |
| CC(NCc1cnc(N2CCOCC2)s1)c1ccc(Cl)s1 (stereo not given) | -9.02% |
| COc1ccc(CNC(=O)c2ccc(=O)n(C)c2)cc1C | 2.31% |
| CCN(CC)CCNc1ncc(-c2cc(C)no2)c(-c2ccoc2C)n1 | -4.94% |
| CCN1CCN(C2CCN(C(C(N)=O)c3ccccc3)CC2)C1=O (stereo not given) | -10.3% |
| CC(=O)c1cccc(CN2CC(Oc3ccccc3C)C2)c1 | -4.16% |
| COCCN1CCN(Cc2cnc(C(C)C)nc2)CC1 | 10.6% |
| O=C(N1CCOCC1)N1CCN(c2ccnc3ccsc23)CC1 | -4.48% |
| Cc1cc(C(=O)NC2(C#N)CCSCC2)n(C)n1 | 22.1% |

| Compound | cytotoxicity at 10 µM |
| --- | --- |
| CCn1cc(N)c(-c2nnc3n2CCC3)n1 | -12.1% |
| O=C1CCC(C(=O)Nc2ccc(=O)n(Cc3ccccc3Cl)c2)N1 (stereo not given) | -1.36% |
| Cc1cc2nc(C(C)C)cc(N3CCSCC3)n2n1 | 3.24% |
| O=S1(=O)C[C@@H]2[C@H](C1)N(Cc1cc(F)cc(F)c1)CCN2CCO | -2.61% |
| Cc1nc(N2CCN(C)CC2)ncc1C(=O)N1C[C@@H](C)[C@@](C)(O)C1 | 2.32% |
| CC(=O)N1CCC(Oc2ccc(C#N)cn2)CC1 | -17.3% |
| CC(C)N(CCS(C)(=O)=O)Cc1csc(-c2ccccc2F)n1 | -49.3% |
| COCCC(=O)N1CCCC1c1nccnc1Nc1ncccn1 (stereo not given) | -14.8% |
| CN(CC(O)C(F)(F)F)C(=O)Nc1cccc(Cn2cccn2)c1 (stereo not given) | 5.79% |
| Cc1nc2c(c(=O)n1C)CN(C(=O)C1CCCN(C(N)=O)C1)C2 (stereo not given) | -2.38% |
| CCN1CCN(c2ccc(C(=O)NC(C)C(=O)N(C)C)cc2)CC1 (stereo not given) | -4.98% |
| COc1ccc(C(C)NCc2c[nH]nc2C)cc1Br (stereo not given) | -5.57% |
| CC(=O)NCCNC(=O)NCc1ccc(-n2ccc(C(F)(F)F)n2)cc1 | -6% |
| Cc1cccc(N2CCC3(CCCC(=O)N3)CC2)n1 | -3.8% |
| CC(C)c1nnc2n1CCN(C(=O)c1ccc(S(C)(=O)=O)cc1)C2 | -0.252% |
| Cc1nc(-c2ccccc2)n(CC(=O)NCC(C)C)n1 | -2.97% |
| CSc1nc2ncc3c(=O)n(C)ccc3n2n1 | -11.6% |
| Cn1ccc(C2CCCCCN2C(=O)c2cccnc2)n1 (stereo not given) | 6.16% |
| O=C1C[C@H]2[C@@H](CCN2C(=O)Cc2cccs2)N1CC1CC1 | 3.2% |
| CNc1cc(C2CCCN2Cc2ccccc2OCC(=O)O)ccn1 (stereo not given) | -0.645% |
| COCCNC(=O)[C@@H]1CN(c2cc(OC)ncn2)C[C@H]2OCC[C@H]21 | -3.06% |
| CC1Oc2c(cccc2C(=O)N2CCCCCC2)NC1=O (stereo not given) | -6.81% |

| Compound | cytotoxicity at 10 µM |
| --- | --- |
| COc1cccc(C2(NC(=O)CCNC(C)=O)CC2)c1 | 1.6% |
| CN(C)C(=O)c1cncnc1-c1ccc(CNC(=O)C2CCCO2)cc1 (stereo not given) | 5.55% |
| COc1cccc(CN2CCCC3(CCN(C(=O)c4ccco4)C3)C2)c1 (stereo not given) | 6.34% |
| Cc1nc(CN2C[C@@H]3CN(C(=O)c4cnccn4)C[C@@H]3C2)cs1 | -8.97% |
| CCn1nc(C)c2ncnc(N(C)Cc3ccco3)c21 | 8.88% |
| c1ccc(NCc2cnc3n2CCN(C2CCOC2)CC3)nc1 (stereo not given) | -70.5% |
| CC1CCN(CCNC(=O)C2CCN(C(=O)C(C)(C)C)CC2)CC1 | 6.81% |
| Cc1ccc(N(CC(=O)NCc2nnc3n2CCC3)S(C)(=O)=O)cc1 | -4.66% |
| NC(=O)[C@H]1CCCN1C(=O)c1csc(-c2ccc(C(F)(F)F)cc2)n1 | -0.187% |
| Cc1nnc(NC(=O)NC2CCOc3ccccc32)s1 (stereo not given) | -13.4% |
| O=C(NC[C@]1(O)CN(Cc2ncccc2F)C[C@H]1O)c1cc[nH]n1 | -6.07% |
| Cc1cnc(NC(=O)N2CCCCCC2)s1 | -2.81% |
| O=C(NC1CCCN(c2ccccc2Cl)C1)c1ccc(=O)[nH]n1 (stereo not given) | -4.46% |
| CCc1nnc2n1CCN(C(=O)c1ccc(-c3ccco3)[nH]c1=O)C2 | -11.5% |
| O=C(C1CC(=O)N(c2n[nH]c3cc(Br)ccc23)C1)N1CCSCC1 (stereo not given) | -1.91% |
| CC(C)(C)S(=O)(=O)c1ccc(N2CCC(n3ccnc3)CC2)cn1 | -6.62% |
| Cc1nc(N2CC[C@@H](c3ccc4ccccc4c3)[C@H](O)C2)no1 | -3.65% |
| CC(NC(=O)NCCCn1cccn1)c1ccc2c(c1)NC(=O)CO2 (stereo not given) | -5.07% |
| CC1CCc2nc(O)c(C(=O)NCc3ccccc3F)cc2C1 (stereo not given) | 4.47% |
| COCCN1CCCC(c2cncc(Oc3ccccc3OC)n2)C1 (stereo not given) | -22.8% |
| CCc1ncc(C(=O)N(C)C2Cc3ccccc3C2)cn1 | -1.05% |
| CO[C@@H]1CC[C@H]2[C@H]1OCCN2C(=O)C1CCOCC1 | 3.33% |
